Only a selection was taken, and hits are over-represented in it overall.
T cruzi growth-1: blocks T. cruzi growth in NIH3T3 culture; actives 5.9% (n = 77,000); AID 624255; T. cruzi beta-gal in NIH3T3, GalScreen luminescence, 90 h; inhibition, % at 8.34 µM;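 active = mean inhibition above about 93%, with at least 55% of replicates each passing it, limit read from the data, passing the limit was not always enough; inconclusive = only one of those two conditions holds; inactive = neither condition holds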
KDM4C inh: KDM4C (human) demethylase inhibition; Q9H3R0; GST-KDM4C 2-372, H3K9me3 peptide, LANCE TR-FRET; inhibition, % at 12.5 µM; actives 0.15% (n = 96,000);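 active = mean replicate inhibition above about 25%, with at least 55% of replicates also reaching it, limit read from the data, passing the limit was not always enough; inconclusive = only one of those two conditions met; inactive = neither condition met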
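Material: GST-tagged GASC-1 (JMJD2C) catalytic fragment, aa 2-372 / Quantity: enzyme final amount 10 nM / Medium: HEPES buffer, pH 7.5, plus ascorbate / Doses: one test concentration per compound / Incubation: 30 min reaction, 60 min detection, RT / Measured by: LANCE TR-FRET / Read-out: inhibition from TR-FRET ratio decrease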
IDH1 mut inh: inhibitors of human IDH1 R132H. AID 624101. actives 0.18% (n = 70,000). inhibition, % at 10 µM. IDH1 R132H reductase, diaphorase/resazurin fluorescence, 60 min; in the data active = inhibition above about 34%; inconclusive = no clear call, values can overlap the other calls; inactive = below about 11%;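 note: 0% = DMSO and 100% = no enzyme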
Target sequence (O75874 whole entry R132H): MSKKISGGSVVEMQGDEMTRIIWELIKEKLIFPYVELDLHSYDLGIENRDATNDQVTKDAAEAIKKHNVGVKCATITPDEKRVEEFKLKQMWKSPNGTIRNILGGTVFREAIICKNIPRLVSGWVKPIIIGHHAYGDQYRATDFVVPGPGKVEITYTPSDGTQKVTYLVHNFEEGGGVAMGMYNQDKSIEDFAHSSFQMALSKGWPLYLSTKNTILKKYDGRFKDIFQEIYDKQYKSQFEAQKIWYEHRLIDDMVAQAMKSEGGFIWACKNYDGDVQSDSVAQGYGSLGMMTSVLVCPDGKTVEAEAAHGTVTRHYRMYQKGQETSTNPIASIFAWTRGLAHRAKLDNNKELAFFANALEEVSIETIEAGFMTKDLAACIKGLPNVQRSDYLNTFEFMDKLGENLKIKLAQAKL
T cruzi growth-2: inhibitors of T. cruzi proliferation; shares compounds with T cruzi growth-1; T. cruzi beta-gal in NIH3T3, GalScreen luminescence, 90 h; inhibition, % at 8.35 µM; actives 72% (n = 5,600); AID 651739;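 active = mean replicate inhibition above about 95% and at least 55% of replicates individually reaching it, limit read from the data; inconclusive = only one of the two criteria is met; inactive = neither criterion is met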
T cruzi growth-3: inhibitors of T. cruzi proliferation; shares compounds with T cruzi growth-1; T. cruzi beta-gal in NIH3T3, GalScreen luminescence, 90 h; inhibition, % at 2.09 µM; actives 21% (n = 5,600); AID 651740;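 active = mean inhibition above about 95%, with at least 55% of replicates also reaching it, limit read from the data; inconclusive = meets just one of the two conditions; inactive = meets neither condition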;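 note: plate controls were neutral control median for no effect and positive control median for full effect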
3T3 cytotox: NIH/3T3 (mouse) viability loss | cytotoxicity (signal decrease), % at 8.35 µM | shares compounds with T cruzi growth-1 | actives 14% (n = 5,600) | NIH/3T3 viability, CellTiter-Glo ATP luminescence, 90 h;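 active = mean signal decrease across replicates above about 35% based on untreated-well scatter, with enough replicates individually passing, limit read from the data; inconclusive = no rule stated though some were filed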;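 note: 0% = median of neutral control wells and 100% = median of positive control wells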
NIH3T3 tox 2: cytotoxicity in mouse NIH/3T3 fibroblasts | shares compounds with T cruzi growth-1 | NIH/3T3 viability, CellTiter-Glo ATP luminescence, 90 h | inhibition, % at 24.9 µM | actives 56% (n = 5,600) | AID 651744;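 active = mean loss of cell viability signal at or above a set limit, and enough replicates individually reaching it; inconclusive = meets only the mean limit or only the replicate share; inactive = meets neither condition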;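 note: 0% = median of neutral control wells and 100% = median of positive control wells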
An asterisk follows results filed as active; ! = not confirmed by another sample.

Screening O=C(C[C@@H]1C[C@H]2c3cc(NC(=O)C4CCOCC4)ccc3O[C@H]2[C@H](CO)O1)NCc1ccc(Oc2ccccc2)cc1 returned T cruzi growth-1 142*, KDM4C inh 0, IDH1 mut inh 0, T cruzi growth-2 -3, T cruzi growth-3 7, 3T3 cytotox 2 and NIH3T3 tox 2 -6.
For Cc1cc(I)cc(C)c1NC(=O)CSc1nnnn1-c1ccccc1 the results were IDH1 mut inh 0.
Cc1ccc(S(=O)(=O)NCCSc2ncc(-c3ccc([N+](=O)[O-])cc3)[nH]2)cc1 was read as IDH1 mut inh 0.
COc1cc(S(C)=O)ccc1-c1nc2ccncc2[nH]1 (centres undefined) was read as IDH1 mut inh -1.
`Cc1ccc(-c2ccc3c(c2)O[C@H](CN(C)Cc2cncnc2)[C@@H](C)CN([C@H](C)CO)S3(=O)=O)cc1` gave T cruzi growth-1 102*, KDM4C inh -1, IDH1 mut inh -1, T cruzi growth-2 102*, T cruzi growth-3 77, 3T3 cytotox 42* and NIH3T3 tox 2 65*.
For C[C@@H]1CCCCO[C@H](CN(C)S(=O)(=O)c2ccc(Cl)cc2)[C@@H](C)CN([C@@H](C)CO)C(=O)c2cc(NC(=O)Nc3ccc4c(c3)OCO4)ccc2O1 the results were T cruzi growth-1 103*, KDM4C inh 1, T cruzi growth-2 108*, T cruzi growth-3 104*, 3T3 cytotox -2 and NIH3T3 tox 2 -4.
For COc1ccc(C)cc1NC(=O)c1ccc(OCC(=O)Nc2cccc(C(F)(F)F)c2)cc1 the results were IDH1 mut inh 0.
Screening COc1ccc(-c2cn(CC[C@H]3CC[C@@H](NS(=O)(=O)c4ccccc4C)[C@@H](CO)O3)nn2)cc1 returned T cruzi growth-1 107*, KDM4C inh 0, IDH1 mut inh 0, T cruzi growth-2 103*, T cruzi growth-3 79, 3T3 cytotox -1 and NIH3T3 tox 2 -1.
COc1cccc(C#Cc2ccc3c(c2)O[C@H](CN(C)S(=O)(=O)c2ccccc2F)[C@H](C)CN([C@H](C)CO)S3(=O)=O)c1 was read as T cruzi growth-1 130*, KDM4C inh 5, IDH1 mut inh 0, T cruzi growth-2 107*, T cruzi growth-3 107*, 3T3 cytotox 8 and NIH3T3 tox 2 38*!.
CCCC#Cc1ccc([C@@H]2[C@@H](CO)N3CCCCN(Cc4cccnc4)C[C@H]23)cc1 was read as T cruzi growth-1 inconclusive, KDM4C inh -2, T cruzi growth-2 102*, T cruzi growth-3 35, 3T3 cytotox 8 and NIH3T3 tox 2 82*.
Screening C[C@@H]1CN([C@H](C)CO)C(=O)Cc2cc(N(C)C)ccc2O[C@H]1CN(C)Cc1ccc(Cl)c(Cl)c1 returned T cruzi growth-1 58, KDM4C inh 0 and IDH1 mut inh -2.
For C[C@H]1CCCCO[C@H](CN(C)Cc2ccncc2)[C@@H](C)CN([C@@H](C)CO)C(=O)c2cc(NS(=O)(=O)c3cccs3)ccc2O1 the results were T cruzi growth-1 11, KDM4C inh 1 and IDH1 mut inh 21.
`Cc1ccccc1NC(=O)CC(C(=O)O)N1CCOCC1` (centres undefined) gave IDH1 mut inh 0.
CS(=O)(=O)N(CC(=O)Nc1ccc(F)c(Cl)c1)c1ccc2c(c1)OCCO2 was read as IDH1 mut inh 1.
COc1ccc(CNC(=O)C[C@@H]2C[C@@H]3c4cc(NC(=O)C5CCC5)ccc4O[C@@H]3[C@@H](CO)O2)cc1 was read as T cruzi growth-1 -36, KDM4C inh 3 and IDH1 mut inh -1.
`O=C(CSc1nccc(=O)[nH]1)Nc1cccc(I)c1` gave IDH1 mut inh 2.
`CCn1c(SCC(=O)Nc2ccccc2C)nnc1-c1ccc(Br)cc1` gave IDH1 mut inh 0.
CCOC(=O)c1c(NC(=O)c2ccc(C)c(S(=O)(=O)N3CCCC3)c2)sc(C)c1C was read as IDH1 mut inh 0.
Screening C[C@H](CO)N1C[C@H](C)[C@H](CN(C)S(=O)(=O)c2ccc(F)cc2)Oc2cc(C3=CCCC3)ccc2S1(=O)=O returned T cruzi growth-1 118*, KDM4C inh -1, IDH1 mut inh 0, T cruzi growth-2 108*, T cruzi growth-3 78, 3T3 cytotox 37* and NIH3T3 tox 2 24*.
For CN1c2ccc(-c3cccc(C#N)c3)cc2[C@H]2[C@H](CCN2C(=O)CN2CCOCC2)[C@H]1CO the results were T cruzi growth-1 inconclusive, KDM4C inh -1, T cruzi growth-2 108*, T cruzi growth-3 9, 3T3 cytotox 2 and NIH3T3 tox 2 16.
Screening C[C@H](CO)N1C[C@H](C)[C@H](CN(C)S(=O)(=O)c2ccc(F)cc2)OCCCC[C@H](C)Oc2ccc(NC(=O)Nc3ccc(F)cc3)cc2C1=O returned T cruzi growth-1 103*, KDM4C inh 0, IDH1 mut inh 1, T cruzi growth-2 103*, T cruzi growth-3 68, 3T3 cytotox 18 and NIH3T3 tox 2 45*.
N#C[C@@H]1[C@@H](c2ccc(C#Cc3ccc(F)cc3)cc2)[C@H](CO)N1C(=O)C1CCCC1 was read as T cruzi growth-1 92 and KDM4C inh -4.
Screening C[C@@H]1CCCCO[C@@H](CN(C)Cc2ccncc2)[C@@H](C)CN([C@H](C)CO)C(=O)c2cc(NC(=O)CCC(F)(F)F)ccc2O1 returned T cruzi growth-1 -26, KDM4C inh -1 and IDH1 mut inh 7.
C/C=C/c1cnc2c(c1)C(=O)N([C@@H](C)CO)C[C@H](C)[C@@H](CN(C)Cc1ccc(F)cc1)O2 was read as T cruzi growth-1 37, KDM4C inh 7 and IDH1 mut inh 0.
`CCCOc1ccc(Oc2nc(NC(C)(C)C)nc(N3CCOCC3)n2)nn1` gave IDH1 mut inh 0.

High-throughput results deposited in PubChem BioAssay by Broad Institute.
